Converted amounts (≈) assume the structure as drawn.
What was measured:
Assay type in all cases: functional
Enterococcus faecalis = experiment: Antibacterial activity against Enterococcus faecalis strain 29212
Procedure, shortened: (§1)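 Broth microdilution MIC run to NCCLS standards: serial 2-fold dilutions in cation-adjusted Mueller–Hinton broth, inoculum ~5 × 10^5 CFU/mL, incubated 35 °C for 18–24 h. Trays were read by eye, and the MIC was taken as the lowest concentration giving complete growth inhibition (no visible turbidity).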

Pseudomonas aeruginosa = experiment: Antibacterial activity against Pseudomonas aeruginosa strain 27853; procedure, shortened: as §1
Staphylococcus aureus [1] = experiment: Antibacterial activity against Staphylococcus aureus strain St au 33591 MRSA; procedure, shortened: as §1
Escherichia coli = experiment: Antibacterial activity against Escherichia coli strain 25922; procedure, shortened: as §1
Staphylococcus aureus [2] = experiment: Antibacterial activity against Staphylococcus aureus strain St au 29213; procedure, shortened: as §1

MIC (Enterococcus faecalis) [µg/mL] | MIC (Pseudomonas aeruginosa) [µg/mL] | MIC (Staphylococcus aureus [1]) [µg/mL] | MIC (Escherichia coli) [µg/mL] | MIC (Staphylococcus aureus [2]) [µg/mL] | SMILES
1.56 (≈ 3.92 µM) | 0.78 (≈ 1.96 µM) | 0.4 (≈ 1 µM) | 0.4 (≈ 1 µM) | 0.4 (≈ 1 µM) | C[C@@H]1CN(c2nc3c(cc2F)c(=O)c(C(=O)O)cn3-c2ccc(O)cc2)C[C@H]1N
1.56 (≈ 3.57 µM) | 12.5 (≈ 28.6 µM) | 0.2 (≈ 0.457 µM) | 3.13 (≈ 7.15 µM) | 0.2 (≈ 0.457 µM) | N[C@@H]1CCC[C@@H]2CN(c3cc4c(cc3F)c(=O)c(C(=O)O)cn4-c3ccc(O)cc3)C[C@@H]21
3.13 (≈ 7.32 µM) | 3.13 (≈ 7.32 µM) | 0.4 (≈ 0.936 µM) | 0.1 (≈ 0.234 µM) | 0.4 (≈ 0.936 µM) | COc1c(N2CCN(C)CC2)c(F)cc2c(=O)c(C(=O)O)cn(-c3ccc(O)cc3)c12
25 (≈ 60.5 µM) | 6.25 (≈ 15.1 µM) | 1.56 (≈ 3.77 µM) | 1.56 (≈ 3.77 µM) | 1.56 (≈ 3.77 µM) | COc1c(N2CCC(N)C2)c(F)cc2c(=O)c(C(=O)O)cn(-c3ccc(O)cc3)c12 (stereo not given)
3.13 (≈ 7.37 µM) | 1.56 (≈ 3.68 µM) | 0.4 (≈ 0.942 µM) | 1.56 (≈ 3.68 µM) | 0.4 (≈ 0.942 µM) | O=C(O)c1cn(-c2ccc(O)cc2)c2nc(N3CC4CCCNC4C3)c(F)cc2c1=O (stereo not given)
12.5 (≈ 27.6 µM) | 6.25 (≈ 13.8 µM) | 0.78 (≈ 1.72 µM) | 1.56 (≈ 3.44 µM) | 0.78 (≈ 1.72 µM) | COc1c(N2CC3CCCNC3C2)c(F)cc2c(=O)c(C(=O)O)cn(-c3ccc(O)cc3)c12 (stereo not given)
1.56 (≈ 3.92 µM) | 3.13 (≈ 7.86 µM) | 0.2 (≈ 0.502 µM) | 0.05 (≈ 0.126 µM) | 0.2 (≈ 0.502 µM) | CN1CCN(c2nc3c(cc2F)c(=O)c(C(=O)O)cn3-c2ccc(O)cc2)CC1
6.25 (≈ 15.7 µM) | 6.25 (≈ 15.7 µM) | 0.78 (≈ 1.96 µM) | 0.78 (≈ 1.96 µM) | 0.78 (≈ 1.96 µM) | CC1CNCCN1c1nc2c(cc1F)c(=O)c(C(=O)O)cn2-c1ccc(O)cc1 (stereo not given)
12.5 (≈ 32.5 µM) | 3.13 (≈ 8.14 µM) | 1.56 (≈ 4.06 µM) | 1.56 (≈ 4.06 µM) | 1.56 (≈ 4.06 µM) | O=C(O)c1cn(-c2ccc(O)cc2)c2nc(N3CCNCC3)c(F)cc2c1=O
25 (≈ 60.5 µM) | 6.25 (≈ 15.1 µM) | 0.4 (≈ 0.968 µM) | 0.78 (≈ 1.89 µM) | 0.2 (≈ 0.484 µM) | COc1c(N2CCNCC2)c(F)cc2c(=O)c(C(=O)O)cn(-c3ccc(O)cc3)c12
> 50 | 12.5 (≈ 29.4 µM) | 3.13 (≈ 7.36 µM) | 6.25 (≈ 14.7 µM) | 6.25 (≈ 14.7 µM) | COc1c(N2CC3CC2CN3)c(F)cc2c(=O)c(C(=O)O)cn(-c3ccc(O)cc3)c12 (stereo not given)
> 50 | 1.56 (≈ 4.06 µM) | 0.78 (≈ 2.03 µM) | 1.56 (≈ 4.06 µM) | 0.78 (≈ 2.03 µM) | NC1CCN(c2nc3c(cc2F)c(=O)c(C(=O)O)cn3-c2ccc(O)cc2)C1 (stereo not given)
12.5 (≈ 30.3 µM) | 12.5 (≈ 30.3 µM) | 1.56 (≈ 3.78 µM) | 6.25 (≈ 15.2 µM) | 1.56 (≈ 3.78 µM) | C[C@@H](N)[C@H]1CCN(c2nc3c(cc2F)c(=O)c(C(=O)O)cn3-c2ccc(O)cc2)C1
12.5 (≈ 31.6 µM) | 6.25 (≈ 15.8 µM) | 0.78 (≈ 1.97 µM) | 1.56 (≈ 3.95 µM) | 0.78 (≈ 1.97 µM) | O=C(O)c1cn(-c2ccc(O)cc2)c2cc(N3CC4CC3CN4)c(F)cc2c1=O (stereo not given)
6.25 (≈ 14.2 µM) | 3.13 (≈ 7.12 µM) | 0.78 (≈ 1.77 µM) | 0.4 (≈ 0.91 µM) | 0.78 (≈ 1.77 µM) | COc1c(N2C[C@@H](N)C3(CC3)C2)c(F)cc2c(=O)c(C(=O)O)cn(-c3ccc(O)cc3)c12
6.25 (≈ 15.2 µM) | 12.5 (≈ 30.3 µM) | 1.56 (≈ 3.78 µM) | 1.56 (≈ 3.78 µM) | 1.56 (≈ 3.78 µM) | C[C@H](N)[C@@H]1CCN(c2nc3c(cc2F)c(=O)c(C(=O)O)cn3-c2ccc(O)cc2)C1
3.13 (≈ 7.39 µM) | 6.25 (≈ 14.8 µM) | 0.4 (≈ 0.945 µM) | 1.56 (≈ 3.68 µM) | 0.4 (≈ 0.945 µM) | O=C(O)c1cn(-c2ccc(O)cc2)c2cc(N3CC4CCCNC4C3)c(F)cc2c1=O (stereo not given)
25 (≈ 60.8 µM) | 50 (≈ 122 µM) | 1.56 (≈ 3.79 µM) | 3.13 (≈ 7.61 µM) | 1.56 (≈ 3.79 µM) | C[C@@H](N)[C@H]1CCN(c2cc3c(cc2F)c(=O)c(C(=O)O)cn3-c2ccc(O)cc2)C1
1.56 (≈ 3.92 µM) | 0.78 (≈ 1.96 µM) | 0.4 (≈ 1 µM) | 0.4 (≈ 1 µM) | 0.4 (≈ 1 µM) | C[C@H]1CN(c2nc3c(cc2F)c(=O)c(C(=O)O)cn3-c2ccc(O)cc2)C[C@H]1N
6.25 (≈ 15.3 µM) | 6.25 (≈ 15.3 µM) | 0.78 (≈ 1.91 µM) | 0.78 (≈ 1.91 µM) | 0.4 (≈ 0.977 µM) | N[C@H]1CN(c2cc3c(cc2F)c(=O)c(C(=O)O)cn3-c2ccc(O)cc2)CC12CC2
> 50 | 3.13 (≈ 7.9 µM) | 3.13 (≈ 7.9 µM) | 1.56 (≈ 3.94 µM) | 1.56 (≈ 3.94 µM) | O=C(O)c1cn(-c2ccc(O)cc2)c2nc(N3CC4CC3CN4)c(F)cc2c1=O (stereo not given)
1.56 (≈ 3.93 µM) | 1.56 (≈ 3.93 µM) | 0.2 (≈ 0.503 µM) | 0.2 (≈ 0.503 µM) | 0.2 (≈ 0.503 µM) | C[C@@H]1CN(c2cc3c(cc2F)c(=O)c(C(=O)O)cn3-c2ccc(O)cc2)C[C@H]1N
12.5 (≈ 26.7 µM) | 6.25 (≈ 13.4 µM) | 1.56 (≈ 3.34 µM) | 0.4 (≈ 0.856 µM) | 0.78 (≈ 1.67 µM) | COc1c(N2CC3CCCN(C)C3C2)c(F)cc2c(=O)c(C(=O)O)cn(-c3ccc(O)cc3)c12 (stereo not given)
